Holding throughout (format): functional, cell-based
Test [1] can be described thus: Cytotoxicity against human KKU-M213 cells. Put shortly: (§1)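 SRB assay: cells seeded at 0.5–1.0 × 10^5 cells/mL and held 24 h at 37 °C. Compounds added in triplicate at final 0.025, 0.16, 0.8, 4 and 20 µg/well, with 0.1% DMSO as solvent control. Exposure was 72 h at 37 °C, plus a 1 h starting-cell plate. Cells fixed with TCA, stained with SRB, OD read at 510 nm. IC50 taken as 50% reduction of control protein increase.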

The nature of test [2]: Cytotoxicity against human KKU-M156 cells. In short, it runs like this:
as §1

A short description of test [3]: Cytotoxicity against human KKU100 cells. Put shortly: as §1
Test [4] in a line: Cytotoxicity against human KKU-M214 cells. Put shortly: as §1
Test [5] is described as follows: Cytotoxicity against human KKU-M139 cells. In short, it runs like this: as §1
In a further test the test system is KKU-M213. The experiment in a line: Cytotoxicity against human KKU-M213 cells at 75 uM.
The next test concerns KKU-M156. As to the kind of experiment: Cytotoxicity against human KKU-M156 cells at 75 uM.
For a further test, the system named is KKU-M214. The experiment in a line: Cytotoxicity against human KKU-M214 cells at 75 uM.
For another test, the system named is KKU100. The experiment in a line: Cytotoxicity against human KKU100 cells at 75 uM.
The next test has as its system KKU-M139. The experiment in a line: Cytotoxicity against human KKU-M139 cells at 75 uM.

The record followed here is ChEMBL document CHEMBL1240410, “Cytotoxicity against cholangiocarcinoma cell lines of zerumbone derivatives” (Eur J Med Chem, 2010).

Calls of active or inactive are those of the source. The rule behind the calls is not given here.

As usually defined, the IC50 is the concentration that gives 50% inhibition. The low end stands for greater potency, the high end for weaker potency. Regarding `C/C1=C\CC(C)(C)C(C#N)CC(=O)/C(C)=C/CC1` (stereo not given), the IC50 was 45.1 µM in test [1]; 37.3 µM in test [2]; 25.7 µM in [3]; 54.5 µM in test [4]; 55.9 µM in [5].
In the case of `C/C1=C\CC(C)(C)/C=C/C(=O)/C(C)=C/CC1`, the outcome in the test with KKU-M213, with KKU-M156, with KKU-M214, with KKU100 and with KKU-M139 was inactive.
Turning to `C/C1=C\CC(C)(C)/C=C/C(=O)[C@H](C)[C@H](N(C)C)CC1`, the result in the test on KKU-M213, in the test on KKU-M156, with KKU-M214, with KKU100 and in the test on KKU-M139 was inactive.
For `C/C1=C\CC(C)(C)C(C#N)CC(=O)[C@H](C)[C@H](N(C)C)CC1` (stereo not given in full), the outcome with KKU-M213, in the test on KKU-M156, in the test with KKU-M214, in the test with KKU100 and in the test on KKU-M139 was inactive.
Turning to `CCCCN(C(C)=O)[C@@H]1CC/C(C)=C/CC(C)(C)/C=C/C(=O)[C@@H]1C`, the result in the test on KKU-M213, with KKU-M156, in the test with KKU-M214, in the test with KKU100 and in the test on KKU-M139 was inactive.
As for `C/C1=C\CC(C)(C)/C=C/C(=O)[C@H](C)[C@H](N)CC1` (racemic), the IC50 in test [1] was found to be 51.9 µM; in test [2], 69 µM; in test [3], 16.4 µM; in test [4] it was 59.6 µM; in test [5], 63.3 µM.
With `C/C1=C\CC[C@@]2(C)O[C@H]2CC(C)(C)/C=C/C1=O` (racemic), the result with KKU-M213, with KKU-M156, in the test with KKU100 and in the test on KKU-M139 was inactive. In [4], this compound displayed an IC50 of 52.6 µM.
As to `C[C@H]1C(=O)/C=C/C(C)(C)C[C@@H]2O[C@]2(C)CC[C@H]1N` (racemic), the result in the test on KKU-M213, in the test with KKU-M156, in the test on KKU100 and with KKU-M139 was inactive. The compound further registered an IC50 in test [4] of 18.3 µM.
Regarding `C/C1=C\CC(C)(C)[C@H](C#N)CC(=O)[C@H](C)[C@H](C#N)CC1` (racemic), the result with KKU-M213, with KKU-M156, with KKU100 and with KKU-M139 was inactive. This compound also yielded an IC50 in test [4] of 66.5 µM.
For `CCCCN[C@@H]1CC/C(C)=C/CC(C)(C)/C=C/C(=O)[C@@H]1C` (racemic), the IC50 in test [1] is 36.6 µM; in [4], 41.6 µM. For the same compound, the outcome in the test with KKU-M156, in the test on KKU100 and in the test with KKU-M139 was inactive.
Turning to `CCCCN[C@@H]1CC/C(C)=C/CC(C)(C)/C=C/[C@H](O)[C@@H]1C` (racemic), the IC50 is 27.2 µM in test [1]; 26.3 µM in test [2]; 35.3 µM in test [3]; 16.1 µM in [4]; 19.6 µM in [5].
As to `CCCCN[C@@H]1CC[C@@]2(C)O[C@H]2CC(C)(C)/C=C/C(=O)[C@@H]1C` (racemic), the IC50 came out at 37.6 µM in test [1], 48.2 µM in [2], 16.5 µM in [3] and 51 µM in test [4]. The outcome in the test with KKU-M139 was inactive.
Regarding `C/C1=C\CC(C)(C)/C=C/C(=O)[C@H](C)[C@H](NCc2ccccc2)CC1` (racemic), the result in the test with KKU-M213, in the test with KKU-M156, in the test on KKU-M214, with KKU100 and in the test on KKU-M139 was inactive.
Regarding `C/C1=C\CC(C)(C)/C=C/C(O)/C(C)=C/CC1` (racemic), the result in the test on KKU-M213, in the test with KKU-M156, with KKU-M214, in the test on KKU100 and in the test with KKU-M139 was inactive.
Take `C/C1=C\CC(C)(C)/C=C/[C@H](O)[C@@]2(C)O[C@H]2CC1` (racemic): the outcome with KKU-M213, with KKU-M156, in the test on KKU-M214, in the test on KKU100 and in the test on KKU-M139 was inactive.
For `CC(=O)N[C@@H]1CC/C(C)=C/CC(C)(C)/C=C/C(=O)[C@@H]1C` (racemic), the result in the test with KKU-M213, with KKU-M156, in the test on KKU-M214, with KKU100 and in the test on KKU-M139 was inactive.
In the case of `CC(=O)N[C@@H]1CC/C(C)=C/CC(C)(C)/C=C/[C@H](O)[C@@H]1C` (racemic), the outcome in the test on KKU-M213, in the test on KKU-M156, with KKU-M214, in the test on KKU100 and in the test on KKU-M139 was inactive.
For the compound `CC(=O)N[C@@H]1CC[C@@]2(C)O[C@H]2CC(C)(C)/C=C/C(=O)[C@@H]1C` (racemic), the result in the test with KKU-M213, in the test on KKU-M156, with KKU-M214, in the test on KKU100 and in the test on KKU-M139 was inactive.
Regarding `CC(=O)OC1/C=C/C(C)(C)C/C=C(\C)CC/C=C/1C` (racemic), the outcome in the test on KKU-M213, in the test with KKU-M156, in the test with KKU-M214, in the test on KKU100 and in the test with KKU-M139 was inactive.
With `C[C@H]1C(=O)/C=C/C(C)(C)C[C@@H]2O[C@]2(C)CC[C@H]1NCc1ccccc1` (racemic), the result in the test on KKU-M213, in the test with KKU-M156, in the test on KKU-M214, with KKU100 and in the test on KKU-M139 was inactive.
`Cc1c2ccncc2c(C)c2c1[nH]c1ccccc12` [ELLIPTECINE]: the IC50 is 1.62 µM in [1]; 9.34 µM in test [2]; 25.2 µM in test [3]; 1.01 µM in test [4]; 4.5 µM in test [5].
